From ChEMBL document CHEMBL1765049, “Inhibitory properties of 2-substituent-1H-benzimidazole-4-carboxamide derivatives against enteroviruses” (Bioorg Med Chem, 2011)

system: Coxsackievirus B3; assay: Antiviral activity against Coxsackievirus B3 infected in african green monkey Vero cells assessed as inhibition of viral growth after 24 hrs by Reed-Muench method; type: functional, organism-based; details: Enterovirus B
Procedure, shortened: (§1)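 Vero cells were seeded and after 24 h exposed to virus for 2 h. Compounds were then added after being dissolved in DMSO and diluted in culture medium. Cell-control and virus-control wells were run alongside. Cytopathic effect was scored once the virus wells exceeded grade 4. The 50% inhibitory concentration of virus growth was calculated by the Reed–Muench method.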

Row | SMILES | IC50
1 | Cc1csc(NC(=O)c2cccc3[nH]c(-c4cccnc4)nc23)n1 | 16.2 µM
2 | O=C(N[C@H](CO)[C@H](O)c1ccc([N+](=O)[O-])cc1)c1cccc2[nH]c(-c3ccncc3)nc12 | 30.2 µM
3 | Cc1csc(NC(=O)c2cccc3[nH]c(-c4ccncc4)nc23)n1 | 21.3 µM
4 | O=C(Nc1ccccc1F)c1cccc2[nH]c(-c3ccco3)nc12 | 3.3 µM
5 | O=C(N[C@H](CO)[C@H](O)c1ccc([N+](=O)[O-])cc1)c1cccc2[nH]c(-c3ccco3)nc12 | 37.7 µM
6 | C[C@@H](NC(=O)c1cccc2[nH]c(-c3ccco3)nc12)[C@H](O)c1ccc(Cl)cc1 | 13.4 µM
7 | O=C(Nc1ccccc1F)c1cccc2[nH]c(-c3ccc([N+](=O)[O-])o3)nc12 | 25.3 µM
8 | O=C(N[C@H](CO)[C@H](O)c1ccc([N+](=O)[O-])cc1)c1cccc2[nH]c(-c3ccc([N+](=O)[O-])o3)nc12 | 22.9 µM
9 | C[C@@H](NC(=O)c1cccc2[nH]c(-c3ccc([N+](=O)[O-])o3)nc12)[C@H](O)c1ccc(Cl)cc1 | 16.2 µM
10 | O=C(Nc1ccccc1F)c1cccc2[nH]c(-c3ccncc3)nc12 | 37.2 µM
11 | O=C(Nc1ccccc1)c1cccc2[nH]c(-c3cccnc3)nc12 | 3.72 µM
12 | NC(=O)c1cccc2[nH]c(-c3cccnc3)nc12 | 26 µM
13 | O=C(Nc1ccccc1)c1cccc2[nH]c(-c3ccccn3)nc12 | 0.459 µM
14 | O=C(Nc1ccccc1F)c1cccc2[nH]c(-c3cccnc3)nc12 | 9.73 µM
15 | O=C(NCCO)c1cccc2[nH]c(-c3cccnc3)nc12 | 90.7 µM
16 | NC(=O)c1cccc2[nH]c(-c3ccccn3)nc12 | 30.6 µM
17 | O=C(Nc1ccccc1)c1cccc2[nH]c(-c3ccncc3)nc12 | 12.3 µM
18 | O=C(NCCO)c1cccc2[nH]c(-c3ccccn3)nc12 | 131 µM
19 | O=C(Nc1ccccc1F)c1cccc2[nH]c(-c3ccccn3)nc12 | 1.63 µM

system: not listed separately; assay: Selectivity index, ratio of TC50 for african green monkey Vero cells to IC50 for Coxsackievirus B3; type: toxicity, cell-based; details: read-out: Selectivity Index
Procedure, shortened: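 Selectivity index is calculated as TC50 in Vero cells divided by the antiviral IC50 against the named enterovirus. Both values come from the same Vero cytopathic-effect assay, with compounds dissolved in DMSO and diluted in medium.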

Row | SMILES | selectivity ratio
20 | Cc1csc(NC(=O)c2cccc3[nH]c(-c4cccnc4)nc23)n1 | 6.8
21 | O=C(N[C@H](CO)[C@H](O)c1ccc([N+](=O)[O-])cc1)c1cccc2[nH]c(-c3ccncc3)nc12 | 4.1
22 | Cc1csc(NC(=O)c2cccc3[nH]c(-c4ccncc4)nc23)n1 | 5.2
23 | O=C(Nc1ccccc1F)c1cccc2[nH]c(-c3ccco3)nc12 | 7.5
24 | O=C(N[C@H](CO)[C@H](O)c1ccc([N+](=O)[O-])cc1)c1cccc2[nH]c(-c3ccco3)nc12 | 4
25 | C[C@@H](NC(=O)c1cccc2[nH]c(-c3ccco3)nc12)[C@H](O)c1ccc(Cl)cc1 | 12.1
26 | O=C(Nc1ccccc1F)c1cccc2[nH]c(-c3ccc([N+](=O)[O-])o3)nc12 | 3
27 | O=C(N[C@H](CO)[C@H](O)c1ccc([N+](=O)[O-])cc1)c1cccc2[nH]c(-c3ccc([N+](=O)[O-])o3)nc12 | 3
28 | C[C@@H](NC(=O)c1cccc2[nH]c(-c3ccc([N+](=O)[O-])o3)nc12)[C@H](O)c1ccc(Cl)cc1 | 3
29 | O=C(Nc1ccccc1F)c1cccc2[nH]c(-c3ccncc3)nc12 | 3
30 | O=C(Nc1ccccc1)c1cccc2[nH]c(-c3cccnc3)nc12 | 9.2
31 | NC(=O)c1cccc2[nH]c(-c3cccnc3)nc12 | 3
32 | O=C(Nc1ccccc1)c1cccc2[nH]c(-c3ccccn3)nc12 | 38.9
33 | O=C(Nc1ccccc1F)c1cccc2[nH]c(-c3cccnc3)nc12 | 3.2
34 | O=C(NCCO)c1cccc2[nH]c(-c3cccnc3)nc12 | 7.5
35 | NC(=O)c1cccc2[nH]c(-c3ccccn3)nc12 | 7.3
36 | O=C(Nc1ccccc1)c1cccc2[nH]c(-c3ccncc3)nc12 | 4
37 | O=C(NCCO)c1cccc2[nH]c(-c3ccccn3)nc12 | 4.3
38 | O=C(Nc1ccccc1F)c1cccc2[nH]c(-c3ccccn3)nc12 | 28.4

system: Vero; assay: (§2) Cytotoxicity against african green monkey Vero cells; type: cell-based; details: chlorocebus sabaeus, vero
Procedure, shortened: (§3)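 TC50 is the compound concentration killing 50% of Vero cells (inhibiting cell growth by 50%). Compounds were dissolved in DMSO and diluted in medium, then added to seeded Vero cells. Cell wells were examined when cytopathic effect in virus-infected control wells exceeded grade 4.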

Row | SMILES | TC50
39 | COc1ccc(-c2nc3c(C(=O)Nc4ncc[nH]4)cccc3[nH]2)cc1OC | Not Active

system: not listed separately; assay: as §2; type: cell-based; details: chlorocebus sabaeus, Vero cells; read-out: TC50 (the source's name); procedure, shortened: as §3

Row | SMILES | CC50
40 | Cc1csc(NC(=O)c2cccc3[nH]c(-c4cccnc4)nc23)n1 | 111 µM
41 | O=C(N[C@H](CO)[C@H](O)c1ccc([N+](=O)[O-])cc1)c1cccc2[nH]c(-c3ccncc3)nc12 | 123 µM
42 | Cc1csc(NC(=O)c2cccc3[nH]c(-c4ccncc4)nc23)n1 | 111 µM
43 | O=C(Nc1ccccc1F)c1cccc2[nH]c(-c3ccco3)nc12 | 25 µM
44 | O=C(N[C@H](CO)[C@H](O)c1ccc([N+](=O)[O-])cc1)c1cccc2[nH]c(-c3ccco3)nc12 | 152 µM
45 | C[C@@H](NC(=O)c1cccc2[nH]c(-c3ccco3)nc12)[C@H](O)c1ccc(Cl)cc1 | 162 µM
46 | O=C(Nc1ccccc1F)c1cccc2[nH]c(-c3ccc([N+](=O)[O-])o3)nc12 | 75.9 µM
47 | O=C(N[C@H](CO)[C@H](O)c1ccc([N+](=O)[O-])cc1)c1cccc2[nH]c(-c3ccc([N+](=O)[O-])o3)nc12 | 68.7 µM
48 | C[C@@H](NC(=O)c1cccc2[nH]c(-c3ccc([N+](=O)[O-])o3)nc12)[C@H](O)c1ccc(Cl)cc1 | 48.6 µM
49 | O=C(Nc1ccccc1F)c1cccc2[nH]c(-c3ccncc3)nc12 | 111 µM
50 | O=C(Nc1ccccc1)c1cccc2[nH]c(-c3cccnc3)nc12 | 34.2 µM
51 | NC(=O)c1cccc2[nH]c(-c3cccnc3)nc12 | 77.7 µM
52 | O=C(Nc1ccccc1)c1cccc2[nH]c(-c3ccccn3)nc12 | 17.9 µM
53 | O=C(NCCO)c1cccc2[nH]c(-c3ccncc3)nc12 | 498 µM
54 | O=C(Nc1ccccc1F)c1cccc2[nH]c(-c3cccnc3)nc12 | 54.7 µM
55 | O=C(NCCO)c1cccc2[nH]c(-c3cccnc3)nc12 | 682 µM
56 | NC(=O)c1cccc2[nH]c(-c3ccccn3)nc12 | 224 µM
57 | O=C(Nc1ccccc1)c1cccc2[nH]c(-c3ccncc3)nc12 | 49.8 µM
58 | O=C(NCCO)c1cccc2[nH]c(-c3ccccn3)nc12 | 568 µM
59 | O=C(Nc1ccccc1F)c1cccc2[nH]c(-c3ccccn3)nc12 | 54.7 µM

system: Coxsackievirus A16; assay: Antiviral activity against Coxsackievirus A16 infected in african green monkey Vero cells assessed as inhibition of viral growth after 24 hrs by Reed-Muench method; type: functional, cell-based; details: vero; procedure, shortened: as §1

Row | SMILES | IC50
60 | COc1ccc(-c2nc3c(C(=O)Nc4ncc[nH]4)cccc3[nH]2)cc1OC | Not Active
